MBD2 inh: inhibitors of MBD2 binding to methylated DNA, primary screen, biochemical, TR-FRET, DNA-binding domain, human; Methyl-CpG-binding domain protein 2 (Homo sapiens), Q9UBB5; MBD2 binding to methylated oligonucleotide; inhibition, % at 4.4 µM; 370,000 tested, 0.31% active; AID 686964, 2013; in the data active = inhibition above about 13%
UHRF1 MBD2 ctr: UHRF1 methylated DNA binding inhibitors, primary screen, counter-screen for MBD2 inhibitor project, biochemical, TR-FRET, human UHRF1, single concentration; E3 ubiquitin-protein ligase UHRF1 (Homo sapiens), Q96T88; UHRF1 binding to methylated oligo; inhibition, % at 4.4 µM; 370,000 tested, 0.75% active; in the data active = inhibition above about 21%;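 note: UHRF1 SRA domain binding a hemimethylated CpG hairpin DNA probe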
Target sequence (Q96T88 whole entry, looked up, the tested form may be a part): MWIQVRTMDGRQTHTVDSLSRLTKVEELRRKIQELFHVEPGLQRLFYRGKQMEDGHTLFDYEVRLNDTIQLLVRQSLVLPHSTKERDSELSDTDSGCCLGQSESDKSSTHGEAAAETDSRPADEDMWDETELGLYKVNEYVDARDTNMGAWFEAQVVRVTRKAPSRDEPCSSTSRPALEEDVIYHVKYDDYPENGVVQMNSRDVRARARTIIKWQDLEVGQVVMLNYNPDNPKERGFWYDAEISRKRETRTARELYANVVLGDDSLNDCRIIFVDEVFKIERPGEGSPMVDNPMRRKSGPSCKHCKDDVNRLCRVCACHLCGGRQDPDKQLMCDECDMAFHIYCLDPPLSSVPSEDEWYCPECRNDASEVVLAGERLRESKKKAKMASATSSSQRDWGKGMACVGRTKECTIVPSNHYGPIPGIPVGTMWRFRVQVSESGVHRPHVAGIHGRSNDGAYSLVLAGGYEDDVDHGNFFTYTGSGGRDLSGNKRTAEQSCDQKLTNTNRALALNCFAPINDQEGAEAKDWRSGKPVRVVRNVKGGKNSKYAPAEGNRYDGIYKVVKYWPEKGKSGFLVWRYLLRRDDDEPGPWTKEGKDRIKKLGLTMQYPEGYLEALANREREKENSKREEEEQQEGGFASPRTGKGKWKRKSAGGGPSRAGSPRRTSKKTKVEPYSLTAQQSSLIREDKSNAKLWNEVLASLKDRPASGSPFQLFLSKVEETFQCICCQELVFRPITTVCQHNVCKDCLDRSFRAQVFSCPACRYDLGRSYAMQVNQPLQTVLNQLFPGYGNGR
Rin1-Abl PPI inh: inhibitors of Rin1-Abl protein binding, primary screen, biochemical, TR-FRET | inhibition, % at 7.35 µM | 360,000 tested, 0.4% active; in the data active = inhibition above about 5%, passing the limit was not always enough
TDP2 absorb: human TDP2 enzyme inhibitors, primary screen, biochemical, epi absorbance, recombinant enzyme; T5PNP hydrolysis, p-nitrophenol absorbance 415 nm; inhibition, % at 12.8 µM; Tyrosyl-DNA phosphodiesterase 2 (Homo sapiens), O95551; 370,000 tested, 0.34% active;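 active = inhibition above the mean of all tested compounds plus 3 SD, set per campaign, cut at about 25% in these data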
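Read-out basis: percent inhibition. System: recombinant human TDP2. Buffer or medium: Mg2+-containing Tris-HCl buffer, pH 7.5. Repeats: single replicate. Timing: reaction 2 h, 37 °C. Benchmarks: high control without enzyme, low control DMSO plus TDP2. Probe or stimulus: 5 mM T5PNP. Doses: 12.8 µM only. Measured by: epi absorbance of p-nitrophenol freed from T5PNP by hydrolysis.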
LEDGF integ inh: blockers of LEDGF/p75-dependent integrase strand transfer – biochemical, TR-FRET, high throughput, primary screen | 370,000 tested, 0.64% active | TR-FRET IN-LEDGF/p75 DNA integration, Eu/Cy5 | inhibition, % at 3.7 µM | HIV-1 integrase (with human LEDGF/p75);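 active = inhibition above the screen-wide mean plus 3 SD, cut at about 13% in these data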;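 note: signal is the Cy5 over europium emission ratio at 671 and 618 nm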
IN multimer act: HIV-1 IN multimer formation enhancers, counter-screen for LEDGF/p75 integration inhibitor project, biochemical, TR-FRET; activation, % at 7.7 µM; shares compounds with LEDGF integ inh; TR-FRET HIV-1 integrase multimerization; 2,000 tested, 17% active; AID 1053131, 2014; in the data active = activation above about 8.9%
TRFRET interf: TR-FRET optical interference artefacts, confirmation, artefact control for LEDGF/p75-dependent integration inhibitor project, biochemical, HIV-1 IN multimerization; shares compounds with LEDGF integ inh; TR-FRET optical interference counterscreen; inhibition, % at 7.7 µM; 2,000 tested, under 10 active; AID 1053135, 2014;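 active = inhibition above the mean over all tested compounds plus 3 SD, which no compound reached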
IN-LEDGF confirm: inhibitors of HIV-1 IN-LEDGF/p75 DNA integration, confirmation, biochemical, TR-FRET. shares compounds with LEDGF integ inh. TR-FRET LEDGF/p75-dependent HIV-1 integration. inhibition, % at 3.7 µM. 2,000 tested, 36% active. AID 1053136, 2014; in the data active = inhibition above about 14%
A number is an active result; . = inactive; / = not tested or not shown. An excerpt weighted towards active compounds, which were near 1.9% of everything screened.

SMILES	MBD2 inh	UHRF1 MBD2 ctr	Rin1-Abl PPI inh	TDP2 absorb	LEDGF integ inh	IN multimer act	TRFRET interf	IN-LEDGF confirm
Cc1cc(C)cc(N2C(=O)NC(=O)/C(=C\C=C\c3ccco3)C2=O)c1	.	.	.	.	34.5	.	.	29.3
CCc1ccccc1N1C(=O)/C(=C/c2ccc(N3CCN(C)CC3)o2)C(=O)NC1=S	.	.	.	.	16.6	.	.	13.5
CCC1(c2ccccc2)C(=O)N(C)C(=O)N(C)C1=O	.	.	.	.	.	/	/	/
O=C(COc1ccccc1)N1CCN(C/C=C/c2ccccc2)CC1	.	.	.	.	.	/	/	/
CN(C)[C@@H]1C(=O)C(C(N)=O)=C(O)[C@@]2(O)C(=O)C3=C(O)c4c(O)ccc(Cl)c4[C@@](C)(O)C3C[C@@H]12 (stereo not given in full)	.	.	.	.	27.7	13.8	.	28.1
CC(=O)N1c2ccccc2C(c2ccccc2)=NCC1C(=O)NC1CCCCC1 (stereo not given)	.	.	/	.	.	/	/	/
Cc1cc(/C=C2\C(=O)NC(=O)N(c3ccccc3F)C2=O)c(C)n1-c1cc(C(=O)O)cc(C(=O)O)c1	.	51.9	.	.	40.2	14.2	.	38.5
COc1ccc(-n2nnnc2C(c2ccnc3ccccc23)N2CCC(n3c(=O)[nH]c4ccccc43)CC2)cc1 (stereo not given)	.	.	.	.	.	/	/	/
COc1ccc(Cc2cn(C)c(N)n2)cc1	.	.	/	.	.	/	/	/
CCN(CC)c1ccc(/C=C2\C(=O)NC(=O)N(Cc3ccco3)C2=O)cc1	.	65.5	.	.	70.9	.	.	54.4
C=C1C(=O)OC2CCN3CC=C(COC(=O)C(C)(O)C4(CO4)C1C)C23 (stereo not given)	.	41.2	.	.	37.1	.	.	.
CC1CCCN(C(=O)CCl)C1 (stereo not given)	.	.	.	.	70.7	.	.	.
C=C(C)CC1(CC)C(=O)NC(=S)NC1=O	.	.	.	.	20.3	.	.	.
O=C(C[N+]12CCC(CC1)C(OC(=O)c1ccccc1)C2)c1ccc([N+](=O)[O-])cc1 (stereo not given)	.	.	.	.	.	/	/	/
C=C1[C@H]2CC[C@H]3[C@]4(C)C[C@H](O[C@@H]5OC(CO)[C@@H](OSOOO)[C@H](OS(=O)(=O)O)[C@H]5OC(=O)CC(C)C)C[C@@H](C(=O)O)[C@H]4CC[C@]3(C2)[C@H]1O (stereo not given in full)	.	.	.	.	14.3	.	.	14.9
CC(C)c1ccc(N2C(=O)NC(=O)/C(=C/C=C/c3ccco3)C2=O)cc1	.	.	.	.	23.6	.	.	26.7
O=C1NC(=O)N(Cc2ccc(F)cc2)C(=O)/C1=C\C=C\c1ccco1	.	.	.	.	29.6	.	.	19.9
O=c1[nH]c2ccccc2n1C1CCN(C(c2ccccc2)c2nnnn2-c2ccc3c(c2)OCCO3)CC1 (stereo not given)	.	.	.	.	.	/	/	/
O=C(CF)N(O)c1ccc(C=Cc2ccccc2)cc1	.	.	.	.	23.7	.	.	.
CCc1ccc(N2C(=O)NC(=O)/C(=C\C=C\c3ccco3)C2=O)cc1	.	.	.	.	34.9	.	.	39.7
